We go through 6 substances from paper PMC6137948 (Drug Design, Development and Therapy, 2018).

One series relates to S. epidermidis 533. As to the kind of experiment: MIC, broth micro-dilution, pre-screening panel. It is filed as cell-based, Staphylococcus epidermidis. The note with it: Mueller Hinton broth. A general note: Dilution methods test growth across graded concentrations, often in twofold steps.
The next series has as its system S. haemolyticus 602. As to the kind of experiment: MIC, broth micro-dilution, pre-screening panel. The note with it: Mueller Hinton broth. It is filed as cell-based, Staphylococcus haemolyticus.
A further series deals with S. aureus 3797 (VISA). As to the kind of experiment: MIC, broth micro-dilution, pre-screening panel. As to conditions: S. aureus 3797 (VISA HIP-5836), Mueller Hinton broth. It is filed as cell-based, Staphylococcus aureus.
A further series has as its system S. aureus 3798 (VISA). As to the kind of experiment: MIC, broth micro-dilution, pre-screening panel. It is filed as cell-based, Staphylococcus aureus. As to conditions: S. aureus 3798 (VISA HIP-5827), Mueller Hinton broth.
Another series has as its system E. faecium 568. As to the kind of experiment: MIC, broth micro-dilution, pre-screening panel. It is filed as cell-based, Enterococcus faecium. The note with it: E. faecium 568 (VSE), Mueller Hinton broth.
Another series has as its system E. faecalis 559. As to the kind of experiment: MIC, broth micro-dilution, pre-screening panel. It is filed as cell-based, Enterococcus faecalis. As to conditions: E. faecalis 559 (VSE), Mueller Hinton broth.
Another series concerns S. aureus (MRSA, n=255). As to the kind of experiment: Antimicrobial susceptibility testing of clinical isolates. It is filed as cell-based, Staphylococcus aureus. The method, boiled down:
(§1)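 Non-duplicate clinical isolates from hospitalised adults and children with community or nosocomial infections (skin/soft tissue, respiratory tract, bone, joint, urinary tract, abdominal). Tested per EUCAST recommendations by broth microdilution in Mueller Hinton broth following NCCLS procedures.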

A further series relates to S. aureus (MSSA, n=179). The description is as above. It is filed as cell-based, Staphylococcus aureus. In short, it runs like this:
as §1

The test system of series [1] is Coagulase-negative Staphylococcus (n=45). The description is as above. It is filed as cell-based. The method, boiled down: as §1
For a further series, the system named is E. faecalis (n=122). The series is described as above. It is filed as cell-based, Enterococcus faecalis. In short, it runs like this: as §1
The next series relates to E. faecium (n=75). As to the kind of experiment: Antimicrobial susceptibility testing of clinical isolates. It is filed as cell-based, Enterococcus faecium. As to conditions: for MIC 50% (MIC50) / MIC 90% (MIC90): E. faecium n=75.
In series [2] the test system is vancomycin-intermediate resistant Staphylococcus aureus (VISA). As to the kind of experiment: MIC, pre-screening panel, summary for VISA strains. It is filed as cell-based. As to conditions: summary of Table 1, S. aureus 3797 and 3798.
The test system of series [3] is genera Staphylococcus and Enterococcus. As to the kind of experiment: Antimicrobial susceptibility testing, panel of 676 isolates, summary. It is filed as cell-based. The note with it: for MIC90 for the genera Staphylococcus and Enterococcus: panel of 676 isolates, except for E. faecium.
The subject of another series is S. aureus (strain 10). As to the kind of experiment: Mouse model of staphylococcal sepsis. It is filed as in vivo. As to conditions: staphylococcal sepsis in mice, IV. The method, boiled down: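 Female SHK mice (22–25 g), quarantined 2 weeks, infected IV with mouse-adapted S. aureus strain 10 at lethal dose (LD100 3 × 10^8 CFU/mouse). Thirty minutes later, test compound given IV in 5% glucose at 6 doses (0.25–4.5 mg/kg); comparator glycopeptides at 2.5–7.5 and 0.5–5.0 mg/kg. Untreated infected controls included. Mortality recorded daily for 10 days. ED50 by Barents frequency-accumulation method; ratios from ED50 values.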

Series [4] deals with non-immune activation of histamine release (inflammatory reaction to concanavalin A). As to the kind of experiment: Pseudoallergic inflammatory reaction on concanavalin A. It is filed as in vivo. The note with it: male CBA mice; single IV dose of MTD.
For another series, the system named is CBA mice. As to the kind of experiment: Acute toxicity in mice. The note with it: for MTD (LD10): CBA mice, single bolus IV injection in 5% glucose, Litchfield and Wilcoxon; for ratio between therapeutic (ED50) and toxic doses (MTD): ED50 in sepsis model / MTD in mice.
The test system of series [5] is panel of clinical isolates of Gram-positive microorganisms. As to the kind of experiment: MIC, pre-screening panel, summary for all tested strains. It is filed as cell-based. As to conditions: text summary of Table 1, all strains of the pre-screening panel.
For another series, the system named is VISA. The note with it: Introduction; cited from earlier work.
The next series has as its system VRE. The note with it: Introduction; cited from earlier work.
[6] abbreviates: VRE isolates of the E. faecium collection.

“Also recorded” adds a separate entry of the source.

Broadly, the MIC is the lowest concentration that inhibits growth of the organism. Read a high MIC as a less susceptible organism. Turning to Eremomycin pyrrolidide [compound 5], the MIC was 0.25 µg/mL against S. epidermidis 533; 0.25 µg/mL in the series on S. haemolyticus 602; 1 µg/mL against S. aureus 3797 (VISA); 1 µg/mL against S. aureus 3798 (VISA); 0.13 µg/mL against E. faecium 568; 0.25 µg/mL in the series on E. faecalis 559. The “MIC 50% (MIC50)” value in the series on S. aureus (MRSA, n=255) is 0.25 µg/mL; in the series on S. aureus (MSSA, n=179) it was 0.5 µg/mL; in series [1] it was 0.25 µg/mL; against E. faecalis (n=122) it was 0.25 µg/mL; against E. faecium (n=75), 0.125 µg/mL. The “MIC 90% (MIC90)” value in the series with S. aureus (MRSA, n=255) came out at 0.5 µg/mL; with S. aureus (MSSA, n=179) it was 0.5 µg/mL; in series [1], 0.5 µg/mL; in the series with E. faecalis (n=122), 0.5 µg/mL; against E. faecium (n=75), 4 µg/mL. The “susceptibility of vancomycin-resistant E. faecium (VRE) strains, in words” value in the series with E. faecium (n=75) (setting [6]) is recorded as “susceptible”. The “MICs against VISA strains” value was 0.5 to 2 mg/L in series [2] and 1 mg/L in series [2] (listed as eremomycin pyrrolidide (5)). In addition, in series [3] (S. aureus, coagulase-negative Staphylococcus and Enterococcus strains), the “potency exceeding that of vancomycin (1)” value is reported as 2–4 dilutions. In [3], the “MIC90 for the genera Staphylococcus and Enterococcus” value turned out to be 0.5 µg/mL. In addition, in the series on S. aureus (strain 10), the “ED50 times lower than that for 1” value is 5 times. In addition, in the series with S. aureus (strain 10), the “ED50 times lower than that for 2” value is 2.5 times. Also, the “pseudoallergic inflammatory reaction on concanavalin A, in words” value (from here on “pseudoallergic inflammatory reaction”) in series [4] was “did not induce pseudoallergic inflammatory reaction; also recorded: non-significant difference; also recorded: no histamine release activity”. In addition, the “MTD (LD10)” value in the series on CBA mice was determined as 119.7 mg/kg. For the same substance, the “ratio between therapeutic (ED50) and toxic doses (MTD)” value in the series with CBA mice (IV) is 1/150. In addition, the “acute toxicity, fold higher” value in the series on CBA mice (by LD50 compared with 1, CBA mice, IV) is recorded as “about 2 fold”. The “therapeutically efficient dose, fold smaller than MTD” value with CBA mice (mice, IV) stood at 150 fold.

On to Vancomycin pyrrolidide [compound 3], for which the MIC against S. epidermidis 533 worked out at 0.5 µg/mL; with S. haemolyticus 602, 0.5 µg/mL; with S. aureus 3797 (VISA), 4 µg/mL; with S. aureus 3798 (VISA) it was 8 µg/mL; with E. faecium 568, 1 µg/mL; with E. faecalis 559 it was 2 µg/mL. Further, in series [5], the “MICs against the tested strains” value lay in the range of 0.5 to 8 mg/L.

On to “Vancomycin [compound 1, reference compound]”, for which the MIC against S. epidermidis 533 came to 2 µg/mL; with S. haemolyticus 602, 2 µg/mL; with S. aureus 3797 (VISA), 8 µg/mL; against S. aureus 3798 (VISA) it was 8 µg/mL; in the series on E. faecium 568, 2 µg/mL; against E. faecalis 559, 2 µg/mL. For the same substance, the “MIC 50% (MIC50)” value against S. aureus (MRSA, n=255) worked out at 1 µg/mL; with S. aureus (MSSA, n=179), 1 µg/mL; in [1], 2 µg/mL; against E. faecalis (n=122), 1 µg/mL; against E. faecium (n=75) it was 1 µg/mL. Moreover, the “MIC 90% (MIC90)” value worked out at 2 µg/mL against S. aureus (MRSA, n=255); 1 µg/mL against S. aureus (MSSA, n=179); 2 µg/mL in series [1]; 2 µg/mL against E. faecalis (n=122); 2 µg/mL against E. faecium (n=75). Also, the “MIC for strains of vancomycin-resistant E. faecium (VRE)” value in the series on E. faecium (n=75) (setting [6]) is > 64 µg/mL. For the same substance, the “number of resistant strains of E. faecium (VRE)” value in the series with E. faecium (n=75) (strains with MIC =64 mg/L (b1) / MIC >64 mg/L, number (% of strains)) is 7 (8%). Moreover, in [2], the “MICs against VISA strains” value lay within 4 to 8 mg/L. Further, the “MIC90 for the genera Staphylococcus and Enterococcus” value in series [3] was 1 to 2 µg/mL. Further, the “pseudoallergic inflammatory reaction” value in [4] was “statistically significant elevations of Me with respect to Mc”. Further, in the series with VISA, the “MIC for VISA isolates” value is ≥ 8 µg/mL. Also, in the series with VRE, the “activity against VRE, in words” value was “inactive”. For the same substance, in the series on CBA mice, the “MTD (LD10)” value was determined as 360 mg/kg. Moreover, the “ratio between therapeutic (ED50) and toxic doses (MTD)” value in the series with CBA mice (IV) was 1/90.

In the case of Eremomycin piperidide [compound 6], the MIC against S. epidermidis 533 was determined as 0.13 µg/mL; in the series with S. aureus 3797 (VISA), 0.5 µg/mL; with S. aureus 3798 (VISA), 2 µg/mL; with E. faecium 568, 0.5 µg/mL. Further, the “MICs against VISA strains” value in series [2] lay in the range of 0.5 to 2 mg/L.

For the substance “Eremomycin [compound 2, reference compound]”, the MIC stood at 0.25 µg/mL against S. epidermidis 533; 0.25 µg/mL in the series on S. haemolyticus 602; 4 µg/mL in the series on S. aureus 3797 (VISA); 4 µg/mL in the series on S. aureus 3798 (VISA); 0.5 µg/mL against E. faecium 568; 0.5 µg/mL against E. faecalis 559. The “MICs against VISA strains” value in series [2] was 4 to 8 mg/L. The “pseudoallergic inflammatory reaction” value in series [4] is reported as “statistically significant elevations of Me with respect to Mc”. Also, the “MIC against VISA” value with VISA was 8 µg/mL. The “activity against VRE, in words” value in the series with VRE is “inactive”. Further, the “MTD (LD10)” value with CBA mice is given as 877.9 mg/kg. Further, in the series with CBA mice (by LD50, CBA mice, IV), the “acute toxicity, fold lower than that of 1” value was ~3 fold.

On to Vancomycin piperidide [compound 4], for which the MIC in the series with S. epidermidis 533 was found to be 0.5 µg/mL; with S. aureus 3797 (VISA), 1 µg/mL; against S. aureus 3798 (VISA), 1 µg/mL; against E. faecium 568, 0.5 µg/mL. In series [2], the “MICs against VISA strains” value lay within 0.5 to 2 mg/L. Besides, the “MICs against the tested strains” value in series [5] is 0.5 to 8 mg/L.
